Laboratory results from ChEMBL document CHEMBL1667809, “Synthesis and in vitro antibacterial activity of 7-(3-alkoxyimino-5-amino/methylaminopiperidin-1-yl)fluoroquinolone derivatives” (Bioorg Med Chem Lett, 2011).
≈ marks a conversion by molar mass, not a printed value.

Assays:
Staphylococcus aureus [1] = assay: Antibacterial activity against methicillin-resistant Staphylococcus aureus 10-05 after 18 to 24 hrs by agar dilution method; format: functional
In short: (§1)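 Agar dilution on Petri dishes, each inoculated with 10⁴ cfu. Plates incubated at 35 °C for 18–24 h. MIC taken as the lowest test-compound concentration giving no visible growth on the plate. Reference drugs gemifloxacin, ciprofloxacin and levofloxacin run alongside for comparison.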

Staphylococcus aureus [2] = assay: Ratio of compound MIC to GMFX MIC for methicillin-sensitive Staphylococcus aureus 10-04; format: functional
Escherichia coli [3] = assay: Antibacterial activity against Escherichia coli 10-02 after 18 to 24 hrs by agar dilution method; format: functional
In short: (§2)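 Agar dilution on Petri dishes, each inoculated with 10⁴ cfu of the strain and incubated at 35 °C for 18–24 h. MIC read as the lowest compound concentration giving no visible growth on the plate.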

Staphylococcus aureus [4] = assay: Antibacterial activity against Staphylococcus aureus ATCC 25923 after 18 to 24 hrs by agar dilution method; format: functional; in short: as §2
[5] = system: Staphylococcus epidermidis; assay: Antibacterial activity against methicillin-resistant Staphylococcus epidermidis 10-5 after 18 to 24 hrs by agar dilution method; format: functional; in short: as §1
Escherichia coli [6] = assay: Antibacterial activity against Escherichia coli ATCC 25922 after 18 to 24 hrs by agar dilution method; format: functional; in short: as §2
[7] = system: Staphylococcus epidermidis; assay: Ratio of compound MIC to GMFX MIC for methicillin-resistant Staphylococcus epidermidis 10-5; format: functional
Streptococcus pneumoniae = assay: Antibacterial activity against Streptococcus pneumoniae 1001 after 18 to 24 hrs by agar dilution method; format: functional; in short: as §2
[8] = system: Staphylococcus epidermidis; assay: Antibacterial activity against methicillin-sensitive Staphylococcus epidermidis 10-4 after 18 to 24 hrs by agar dilution method; format: functional; in short: as §2
Staphylococcus aureus [9] = assay: Ratio of compound MIC to CPFX MIC for methicillin-sensitive Staphylococcus aureus 10-04; format: functional
Pseudomonas aeruginosa [10] = assay: Antibacterial activity against Pseudomonas aeruginosa 10-1 after 18 to 24 hrs by agar dilution method; format: functional; in short: as §2
Klebsiella pneumoniae = assay: Antibacterial activity against Klebsiella pneumoniae 10-1 after 18 to 24 hrs by agar dilution method; format: functional; in short: as §2
Staphylococcus aureus [11] = assay: Antibacterial activity against methicillin-sensitive Staphylococcus aureus 10-04 after 18 to 24 hrs by agar dilution method; format: functional; in short: as §2
[12] = Cytotoxicity against african green monkey Vero cells after 24 hrs; format: cell-based; details: chlorocebus sabaeus
In short: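 Vero cells exposed to graded compound concentrations for 24 h, then viability assessed; CC₅₀ derived from the viability data.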

Streptococcus pyogenes = assay: Antibacterial activity against Streptococcus hemolyticus 1002 after 18 to 24 hrs by agar dilution method; format: functional; in short: as §2
Staphylococcus aureus [13] = assay: Ratio of compound MIC to LVFX MIC for methicillin-sensitive Staphylococcus aureus 10-04; format: functional
[14] = system: Staphylococcus epidermidis; assay: Ratio of compound MIC to LVFX MIC for methicillin-resistant Staphylococcus epidermidis 10-5; format: functional
Pseudomonas aeruginosa [15] = assay: Antibacterial activity against Pseudomonas aeruginosa ATCC 27853 after 18 to 24 hrs by agar dilution method; format: functional; in short: as §2
[16] = system: Staphylococcus epidermidis; assay: Ratio of compound MIC to CPFX MIC for methicillin-resistant Staphylococcus epidermidis 10-5; format: functional

Row | SMILES | MIC (Staphylococcus aureus [1]) | Ratio (Staphylococcus aureus [2]) | MIC (Escherichia coli [3]) | MIC (Staphylococcus aureus [4]) | MIC [5] | MIC (Escherichia coli [6]) | Ratio [7] | MIC (Streptococcus pneumoniae) | MIC [8] | Ratio (Staphylococcus aureus [9]) | MIC (Pseudomonas aeruginosa [10]) | MIC (Klebsiella pneumoniae) | MIC (Staphylococcus aureus [11]) | CC50 at 24 h [12] | MIC (Streptococcus pyogenes) | Ratio (Staphylococcus aureus [13]) | Ratio [14] | MIC (Pseudomonas aeruginosa [15]) | Ratio [16]
1 | CCO/N=C1\CC(NC)CN(c2c(F)cc3c(=O)c(C(=O)O)cn(C4CC4)c3c2F)C1 (stereo unspecified) | 4 µg/mL (≈ 9.21 µM) | 4 | 0.5 µg/mL (≈ 1.15 µM) | 0.5 µg/mL (≈ 1.15 µM) | 2 µg/mL (≈ 4.6 µM) | 0.25 µg/mL (≈ 0.575 µM) | 2 | 1 µg/mL (≈ 2.3 µM) | 0.5 µg/mL (≈ 1.15 µM) | 4 | > 128 µg/mL | > 128 µg/mL | 0.25 µg/mL (≈ 0.575 µM) | 1.01 mM | 128 µg/mL (≈ 295 µM) | 4 | 2 | 128 µg/mL (≈ 295 µM) | 
2 | CO/N=C1\CC(N)CN(c2c(F)cc3c(=O)c(C(=O)O)cn(C4CC4)c3c2OC(F)F)C1 (stereo unspecified) | 128 µg/mL (≈ 282 µM) |  | 0.25 µg/mL (≈ 0.55 µM) | 2 µg/mL (≈ 4.4 µM) | 8 µg/mL (≈ 17.6 µM) | 0.25 µg/mL (≈ 0.55 µM) |  | 4 µg/mL (≈ 8.8 µM) | 2 µg/mL (≈ 4.4 µM) |  | > 128 µg/mL | > 128 µg/mL | 8 µg/mL (≈ 17.6 µM) | 0.667 mM | > 128 µg/mL |  |  | 128 µg/mL (≈ 282 µM) | 
3 | CCO/N=C1\CC(N)CN(c2c(F)cc3c(=O)c(C(=O)O)cn(C4CC4)c3c2OC(F)F)C1 (stereo unspecified) | 4 µg/mL (≈ 8.54 µM) | 4 | 0.25 µg/mL (≈ 0.534 µM) | 0.5 µg/mL (≈ 1.07 µM) | 1 µg/mL (≈ 2.13 µM) | 0.25 µg/mL (≈ 0.534 µM) | 2 | 1 µg/mL (≈ 2.13 µM) | 0.25 µg/mL (≈ 0.534 µM) | 4 | > 128 µg/mL | > 128 µg/mL | 0.25 µg/mL (≈ 0.534 µM) | 1.52 mM | 128 µg/mL (≈ 273 µM) | 4 | 2 | 128 µg/mL (≈ 273 µM) | 
4 | CO/N=C1\CC(N)CN(c2c(F)cc3c(=O)c(C(=O)O)cn4c3c2OC[C@@H]4C)C1 (stereo partly specified) | 128 µg/mL (≈ 317 µM) |  | 0.5 µg/mL (≈ 1.24 µM) | 0.5 µg/mL (≈ 1.24 µM) | 8 µg/mL (≈ 19.8 µM) | 0.25 µg/mL (≈ 0.618 µM) |  | 0.5 µg/mL (≈ 1.24 µM) | 4 µg/mL (≈ 9.89 µM) |  | 64 µg/mL (≈ 158 µM) | 64 µg/mL (≈ 158 µM) | 2 µg/mL (≈ 4.95 µM) | 1 mM | 64 µg/mL (≈ 158 µM) |  |  | 8 µg/mL (≈ 19.8 µM) | 
5 | CCO/N=C1\CC(N)CN(c2c(F)cc3c(=O)c(C(=O)O)cn4c3c2OC[C@@H]4C)C1 (stereo partly specified) | 4 µg/mL (≈ 9.56 µM) | 4 | 0.25 µg/mL (≈ 0.597 µM) | 0.25 µg/mL (≈ 0.597 µM) | 2 µg/mL (≈ 4.78 µM) | 0.25 µg/mL (≈ 0.597 µM) | 4 | 0.25 µg/mL (≈ 0.597 µM) | 0.5 µg/mL (≈ 1.19 µM) | 4 | 32 µg/mL (≈ 76.5 µM) | 64 µg/mL (≈ 153 µM) | 0.5 µg/mL (≈ 1.19 µM) | 1.24 mM | 8 µg/mL (≈ 19.1 µM) | 4 | 4 | 8 µg/mL (≈ 19.1 µM) | 8
